Source: ChEMBL document CHEMBL2413013, “Triplex-forming ability of oligonucleotides containing 1-aryl-1,2,3-triazole nucleobases linked via a two atom-length spacer” (Bioorg Med Chem, 2013)

Experiments:
[1] = Binding affinity to hairpin double stranded DNA GC base pair in sodium cacodylate buffer at pH 6.8 assessed as triplex-forming ability measuring melting temperature after by UV melting experiment
Outline: (§1)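 TFO and hairpin dsDNA target, each strand at 1.89 μM final, in 10 mM sodium cacodylate (pH 6.8) with 100 mM KCl and 50 mM MgCl₂. Annealed in boiling water, then cooled slowly to 5 °C. Melting was followed at 260 nm from 5 to 90 °C at 0.5 °C/min. Tm was taken by the two-point average method, mean of three independent runs.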

[2] = Binding affinity to hairpin double stranded DNA AT base pair in sodium cacodylate buffer at pH 6.8 assessed as triplex-forming ability measuring melting temperature after by UV melting experiment; outline: as §1
[3] = Binding affinity to hairpin double stranded DNA TA base pair in sodium cacodylate buffer at pH 6.8 assessed as triplex-forming ability measuring melting temperature after by UV melting experiment; outline: as §1
[4] = Binding affinity to hairpin double stranded DNA CG base pair in sodium cacodylate buffer at pH 6.8 assessed as triplex-forming ability measuring melting temperature after by UV melting experiment; outline: as §1

Row | Structure (SMILES) | Tm [1] [°C] | Tm [2] [°C] | Tm [3] [°C] | Tm [4] [°C]
1 | Cc1cn([C@H]2C[C@H](O[PH](OCCC#N)(OC[C@H]3O[C@@H](n4cc(C)c(=O)[nH]c4=O)C[C@@H]3O[PH](OCCC#N)(OC[C@H]3O[C@@H](n4cc(C)c(=O)[nH]c4=O)C[C@@H]3O[PH](OCCC#N)(OC[C@H]3O[C@@H](n4cc(C)c(=O)[nH]c4=O)C[C@@H]3O[PH](OCCC#N)(OC[C@H]3O[C@@H](n4cc(C)c(=O)[nH]c4=O)C[C@@H]3O[PH](OCCC#N)(OC(C)[C@H]3O[C@@H](n4ccc(N)nc4=O)C[C@@H]3O[PH](OCCC#N)(OC[C@H]3O[C@@H](n4cc(C)c(=O)[nH]c4=O)C[C@@H]3O[PH](OCCC#N)(OC[C@H]3O[C@@H](CCc4cn(-c5ccc(CO)cc5)nn4)C[C@@H]3OP(=O)(O)OC[C@H]3O[C@@H](n4cc(C)c(=O)[nH]c4=O)C[C@@H]3O[PH](OCCC#N)(OC(C)[C@H]3O[C@@H](n4ccc(N)nc4=O)C[C@@H]3O[PH](OCCC#N)(OC[C@H]3O[C@@H](n4cc(C)c(=O)[nH]c4=O)C[C@@H]3O[PH](OCCC#N)(OC(C)[C@H]3O[C@@H](n4ccc(N)nc4=O)C[C@@H]3O[PH](OCCC#N)(OC[C@H]3O[C@@H](n4cc(C)c(=O)[nH]c4=O)C[C@@H]3O[PH](OCCC#N)(OC(C)[C@H]3O[C@@H](n4ccc(N)nc4=O)C[C@@H]3O[PH](OCCC#N)(OC[C@H]3O[C@@H](n4cc(C)c(=O)[nH]c4=O)C[C@@H]3O)N(C(C)C)C(C)C)N(C(C)C)C(C)C)N(C(C)C)C(C)C)N(C(C)C)C(C)C)N(C(C)C)C(C)C)N(C(C)C)C(C)C)N(C(C)C)C(C)C)N(C(C)C)C(C)C)N(C(C)C)C(C)C)N(C(C)C)C(C)C)N(C(C)C)C(C)C)N(C(C)C)C(C)C)N(C(C)C)C(C)C)[C@@H](CO)O2)c(=O)[nH]c1=O (stereo partly drawn) | 19 | 19 | 22 | 23
2 | Cc1cn([C@H]2C[C@H](O[PH](OCCC#N)(OC[C@H]3O[C@@H](n4cc(C)c(=O)[nH]c4=O)C[C@@H]3O[PH](OCCC#N)(OC[C@H]3O[C@@H](n4cc(C)c(=O)[nH]c4=O)C[C@@H]3O[PH](OCCC#N)(OC[C@H]3O[C@@H](n4cc(C)c(=O)[nH]c4=O)C[C@@H]3O[PH](OCCC#N)(OC[C@H]3O[C@@H](n4cc(C)c(=O)[nH]c4=O)C[C@@H]3O[PH](OCCC#N)(OC(C)[C@H]3O[C@@H](n4ccc(N)nc4=O)C[C@@H]3O[PH](OCCC#N)(OC[C@H]3O[C@@H](n4cc(C)c(=O)[nH]c4=O)C[C@@H]3O[PH](OCCC#N)(OC[C@H]3O[C@@H](CCc4cn(-c5ccccc5)nn4)C[C@@H]3OP(=O)(O)OC[C@H]3O[C@@H](n4cc(C)c(=O)[nH]c4=O)C[C@@H]3O[PH](OCCC#N)(OC(C)[C@H]3O[C@@H](n4ccc(N)nc4=O)C[C@@H]3O[PH](OCCC#N)(OC[C@H]3O[C@@H](n4cc(C)c(=O)[nH]c4=O)C[C@@H]3O[PH](OCCC#N)(OC(C)[C@H]3O[C@@H](n4ccc(N)nc4=O)C[C@@H]3O[PH](OCCC#N)(OC[C@H]3O[C@@H](n4cc(C)c(=O)[nH]c4=O)C[C@@H]3O[PH](OCCC#N)(OC(C)[C@H]3O[C@@H](n4ccc(N)nc4=O)C[C@@H]3O[PH](OCCC#N)(OC[C@H]3O[C@@H](n4cc(C)c(=O)[nH]c4=O)C[C@@H]3O)N(C(C)C)C(C)C)N(C(C)C)C(C)C)N(C(C)C)C(C)C)N(C(C)C)C(C)C)N(C(C)C)C(C)C)N(C(C)C)C(C)C)N(C(C)C)C(C)C)N(C(C)C)C(C)C)N(C(C)C)C(C)C)N(C(C)C)C(C)C)N(C(C)C)C(C)C)N(C(C)C)C(C)C)N(C(C)C)C(C)C)[C@@H](CO)O2)c(=O)[nH]c1=O (stereo partly drawn) | 20 | 21 | 22 | 24
